The values that follow come from ChEMBL document CHEMBL3804769, “Antibacterial Diamines Targeting Bacterial Membranes” (J Med Chem, 2016).

Data set [1] relates to Staphylococcus aureus. Kind of data set: Antibacterial activity against methicillin-resistant Staphylococcus aureus clinical isolate 30253CA SPA type 7 after 24 hrs by microbroth dilution method. In kind it is functional. Put shortly:
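MRSA isolates from ICU surfaces, stored at −80 °C and grown in Mueller-Hinton broth. Overnight cultures diluted and added to serially diluted compound at ~10⁵ CFU/mL, broth microdilution. Plates incubated 24 h at 37 °C, growth read as absorbance at 620 nm. MIC99 taken as the lowest concentration giving complete growth inhibition.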

Data set [2] in a line: Selectivity index, ratio of CC50 for HEK293T/17 cells to MIC99 for Escherichia coli ANS1. Put shortly: (§1)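 CC50: HEK293T/17 or A549 cells seeded at 10⁴ per well in DMEM with 10% FBS at 37 °C, 5% CO2. After 24 h, wells PBS-washed and serially diluted compound applied for 48 h, with viability read by MTS and CC50 taken by nonlinear regression. MIC99 by CLSI broth microdilution, overnight at 37 °C without shaking, from three independent tests. SI = CC50/MIC99.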

For data set [3], the system named is Caenorhabditis elegans. Kind of data set: Toxicity in adult L4/juvenile L1 stages of Caenorhabditis elegans N2 assessed as effect on egg production at 64 ug/ml incubated for 96 hrs measured every 12 hrs. The class given is organism-based. Conditions: in vivo. In outline:
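C. elegans N2 maintained on NGM agar at 22 °C. Compound mixed into molten NGM agar at 64 μg/mL. L4 adults, L1 juveniles and synchronized eggs transferred onto test plates and kept 96 h at 22 °C. Checked every 12 h for death, development and egg production. Gentamicin and […] as controls.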

A short description of data set [4]: Cytotoxicity against HEK293T/17 cells after 48 hrs by MTS conversion assay. The class given is cell-based, HEK-293T. As to conditions: human. Put shortly:
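HEK293T/17 and A549 cells maintained in DMEM with 10% FBS at 37 °C, 5% CO2. Seeded at 10⁴ cells per well; after 24 h, washed with PBS and exposed to serially diluted compound for 48 h. Viability read by MTS conversion. CC50 obtained by nonlinear regression.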

Data set [5] can be described thus: Toxicity in adult L4/juvenile L1 stages of Caenorhabditis elegans N2 assessed as survival at 64 ug/ml incubated for 96 hrs measured every 12 hrs. In kind it is organism-based. As to conditions: in vivo. Put shortly: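 C. elegans N2 kept on NGM agar at 22 °C. Compound mixed into molten NGM agar at 64 μg/mL. L4 adults, L1 juveniles and synchronized eggs transferred onto test plates and held at 22 °C for 96 h. Death, development and egg production checked every 12 h.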

The test system of data set [6] is Staphylococcus aureus. Kind of data set: Antibacterial activity against Staphylococcus aureus RN4220 ATCC 35556 at 0.5 times MIC99 after 24 hrs by checkerboard assay in presence of norfloxacin. The class given is functional. Put shortly: (§2)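 Checkerboard assay: compound serially diluted along one axis of a 96-well plate and antibiotic along the other, in LB. Each well inoculated with 2 × 10⁴ CFU and incubated 24 h at 37 °C. ΣFIC = FIC A + FIC B, where each FIC is the combination MIC99 divided by the MIC99 of that drug alone.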

Data set [7] has as its system Pseudomonas aeruginosa. Kind of data set: Bactericidal activity against Pseudomonas aeruginosa PAO1 ATCC 47085 assessed as reduction in bacterial burden at 4 times MIC99. In kind it is functional.
Data set [8] in a line: Selectivity index, ratio of CC50 for human A549 cells to MIC99 for methicillin-resistant Staphylococcus aureus clinical isolate.
Data set [9] is described as follows: Selectivity index, ratio of CC50 for human A549 cells to MIC99 for Staphylococcus aureus RN4220 ATCC 35556. In kind it is toxicity, cell-based. Conditions: read-out: Selectivity Index. Put shortly:
as §1

The test system of data set [10] is Caenorhabditis elegans. Description: Toxicity in adult L4/juvenile L1 stages of Caenorhabditis elegans N2 assessed as effect on locomotion at 64 ug/ml incubated for 96 hrs measured every 12 hrs. The class given is organism-based. Conditions: in vivo.
For data set [11], the system named is Staphylococcus aureus. Description: Antibacterial activity against Staphylococcus aureus RN4220 ATCC 35556 at 0.5 times MIC99 after 24 hrs by checkerboard assay in presence of kanamycin. In kind it is functional. In outline: as §2
The test system of data set [12] is Pseudomonas aeruginosa. Kind of data set: Antibiofilm activity against Pseudomonas aeruginosa PAO1 ATCC 47085 at 64 ug/ml after 24 hrs by crystal violet staining-based spectrophotometry. In kind it is functional, organism-based. In outline: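 PAO1 grown 2 h in LB at 37 °C with shaking, then diluted 1:1000 in 10% LB-PBS to 3 × 10⁵ CFU/mL and mixed with serially diluted compound. Biofilms grown on peg lids 24 h at 37 °C, static. Pegs washed, stained with 0.1% crystal violet for 15 min, dye eluted in 95% ethanol and read at 600 nm. Control was 10% LB-PBS.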

SMILES strings stand for the structures. Calls of active or inactive are those of the source. The rule behind the calls is not given here. A value given as a limit tells only on which side of the number the result lay.

`Cl.Cl.S=C(NCCCNCCCCCNCCCNC(=S)NCC(c1ccccc1)c1ccccc1)NCC(c1ccccc1)c1ccccc1` displayed an MIC99 in the data set on Staphylococcus aureus [1] of 1 µg/mL. Besides, the “Selectivity Index” value in [2] came to 16; in data set [8], 64. For the same compound, the Activity entry was “Non-toxic” in the data set on Caenorhabditis elegans [3], above 2 deltalog10CFU/ml with Pseudomonas aeruginosa [7] and “Non-toxic” in the data set with Caenorhabditis elegans [10]. In data set [4], this compound had a CC50 at 48 h of 32 µg/mL. For the same compound, the survival at 96 h, 64 ug/ml in data set [5] was found to be 100%. For the same compound, the figures for the “fractional inhibitory concentration index (FICI)” value with Staphylococcus aureus [6] and in the data set on Staphylococcus aureus [11] were 0.75 and 0.25, respectively. Further, the selectivity ratio in [9] came to 32. For the same compound, in the data set on Pseudomonas aeruginosa [12], the outcome was Active.
